# From PubChem BioAssay
# Shown are actives, neighbours in structure and some others; about 1.3% of the full set was active somewhere.
# CHT inh – inhibitors of human choline transporter CHT; High affinity choline transporter 1 (Homo sapiens), Q9GZV3; CHT-expressing cells, membrane potential dye, choline response; stronger effect = lower value; B-score at 10 µM; 0.86% of 310,000 active; AID 488975, 2010;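 active means B-score over 3 SD under the library average, and starting fluorescence ratio not unusually high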;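 further: choline stimulus applied at its EC90 after an EC20 pre-addition; B-score computed on integrated fluorescence ratio after choline addition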
# CHT allo act – CHT positive allosteric modulators, primary screen, cell-based, membrane potential dye, choline EC20. High affinity choline transporter 1 (Homo sapiens), Q9GZV3. CHT-expressing cells; stronger effect = higher value; LV-AA mutant CHT in HEK293 cells. B-score at 10 µM. 0.49% of 310,000 active;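 active means initial fluorescence not abnormally high and integrated response B-score, plate-corrected, over 3 SD above library mean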
# procasp3 activ – activators of human procaspase-3 D3A mutant, primary screen, biochemical, absorbance, PC-3 D3A mutant, single concentration; activation, % at 8.5 µM; 0.11% of 330,000 active; recombinant procaspase-3 D3A, Ac-DEVD-pNA absorbance 405 nm;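 active means activation above the mean of all tested compounds plus 3 SD, cut at about 21% in these data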;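 further: 0% = DMSO alone and 100% = DMSO wells spiked with extra 5 µM PC-3 D3A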
# Target sequence (P42574 whole entry D9A/D28A/D175A): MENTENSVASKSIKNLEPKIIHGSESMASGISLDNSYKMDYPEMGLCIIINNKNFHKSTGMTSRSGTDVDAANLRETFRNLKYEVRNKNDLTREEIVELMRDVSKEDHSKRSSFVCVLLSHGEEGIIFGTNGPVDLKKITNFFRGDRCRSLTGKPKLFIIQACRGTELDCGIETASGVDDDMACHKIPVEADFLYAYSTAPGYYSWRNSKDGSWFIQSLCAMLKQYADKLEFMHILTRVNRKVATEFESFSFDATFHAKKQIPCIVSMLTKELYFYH
#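 Evaluation: percent activation relative to control range; Material: Procaspase-3 D3A mutant, all three cleavage aspartates alanine; Compound: single dose, 8.5 µM nominal compound, 0.8% DMSO; Replication: one well per compound; Signal: absorbance at 405 nm, 0 and 120 min; Schedule: 1 h preincubation plus 2 h reaction at 25 °C.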
# procasp7 counter – procaspase-7 activators, primary screen, counter-screen for procaspase-3 activator project, biochemical, absorbance, HTS, human; Caspase-7 (Homo sapiens), P55210; recombinant procaspase-7, Ac-DEVD-pNA absorbance 405 nm; D23A/D198A/D206A triple mutant, cannot self-cleave; scale: DMSO 0, 5 µM enzyme 100; activation, % at 8.5 µM; 0.093% of 330,000 active;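 active means percent activation above the screen-wide mean plus 3 SD, cut at about 25% in these data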
# Target sequence (P55210 whole entry D23A/D198A/D206A): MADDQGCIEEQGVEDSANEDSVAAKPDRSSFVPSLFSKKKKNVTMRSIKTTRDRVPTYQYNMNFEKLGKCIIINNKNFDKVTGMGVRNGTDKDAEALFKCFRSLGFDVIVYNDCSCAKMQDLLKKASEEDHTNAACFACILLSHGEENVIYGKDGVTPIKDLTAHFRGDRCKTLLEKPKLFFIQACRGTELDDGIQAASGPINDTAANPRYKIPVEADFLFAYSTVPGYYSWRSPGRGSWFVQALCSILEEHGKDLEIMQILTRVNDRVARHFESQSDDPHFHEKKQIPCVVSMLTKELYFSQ
#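 Assay system: Uncleavable procaspase-7 mutant enzyme | Input: 2 µM procaspase-7 mutant as dispensed | Timing: 1 h compound preincubation, 2 h substrate cleavage, 25 °C | Repeats: One well per compound | Control set: DMSO wells as 0%, DMSO with 5 µM added PC-7 as 100% | Technique: Epi-absorbance of released pNA at 405 nm, two timepoints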
# procasp7 triplic – procaspase-7 activators, counter-screen for procaspase-3 activator project, biochemical, absorbance, triplicate, human; shares compounds with procasp3 activ; recombinant procaspase-7, Ac-DEVD-pNA absorbance; asp23/198/206-to-Ala mutant, cannot self-cleave; activation, % at 8.5 µM; 210 tested, under 10 active;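 active means mean activation above a set limit taken from an earlier procaspase-7 screen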;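 further: 0% = DMSO wells and 100% = DMSO plus 5 µM procaspase-7 enzyme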
# proCasp3 confirm – activators of human procaspase-3 D3A mutant, confirmation, biochemical, absorbance, PC-3 D3A mutant, triplicate; AID 488954, 2010; shares compounds with procasp3 activ; recombinant PC-3 D3A, Ac-DEVD-pNA absorbance 405 nm; 100% is higher-enzyme control; 10% of 210 active; activation, % at 8.5 µM;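 active means mean activation above a set limit carried over from the earlier primary screen, cut at about 22% in these data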
# CHT block conf – CHT inhibitors, confirmation, cell-based, membrane potential dye, duplicate | shares compounds with CHT inh | CHT-expressing cells, choline membrane potential dye; LV-to-AA substituted CHT, HEK293 cells | CHT activity remaining % of control (stronger effect = lower value), % at 10 µM | 70% of 2,400 active | AID 493221, 2011;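 active means choline transporter activity left, mean of duplicates at 10 µM, below buffer-only control mean minus 3 SD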;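 further: depolarization triggered by choline at its EC90 following an EC20 pre-addition; 0% = hemicholinium-3 full block and 100% = buffer-only control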
# HEK293 MPD ctr – membrane potential effects in parental HEK293, counter-screen for CHT inhibitor project, cell-based, membrane potential dye; shares compounds with CHT inh; 4% of 2,400 active; membrane potential ratio readout (active if shifted either direction beyond buffer ±3SD; no single direction) at 10 µM; choline response; active = decrease or increase beyond buffer ±3SD;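 further: parental cells lack the transporter so any hit is non-specific; ratio is peak minus trough fluorescence over baseline after EC90 choline challenge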
# Starred values were filed as active, the others as inactive; i = inactive; nt = not tested or not shown.
SMILES,CHT inh,CHT allo act,procasp3 activ,procasp7 counter,procasp7 triplic,proCasp3 confirm,others
Cc1cccc(C(=O)N[C@H](C(=O)Nc2nnc(C3CC3)s2)C(C)C)c1,i,i,-6,-3,nt,nt,
Cc1ccc(NC(=S)NNC(=O)C2CC2c2ccc(C)cc2)cc1 (stereo unspecified),-5.5*,i,9,4,nt,nt,CHT block conf=58%*;HEK293 MPD ctr=i
COc1ccc(S(=O)(=O)N2CCOCC2)cc1C(=O)NC1CCCCCC1,nt,nt,8,9,nt,nt,
CC(OC(=O)c1cc(=O)[nH]c2ccccc12)C(=O)c1ccccc1 (stereo unspecified),i,i,22*,13,2,7,
Cc1ccccc1OCCC(=O)OCC(=O)c1c(N)n(CC(C)C)c(=O)n(C)c1=O,-6.6*,i,9,11,nt,nt,CHT block conf=58%*;HEK293 MPD ctr=i
Cc1ccc(C(=O)COc2nc(C)cc(C)c2C#N)cc1,i,i,4,-10,nt,nt,
O=C(OCN1C(=O)c2ccccc2C1=O)c1cccc(OC(F)F)c1,i,i,13,8,nt,nt,
O=c1c(O)c(-c2cccs2)oc2ccccc12,i,i,27*,15,1,5,
CCC(CC)C(=O)c1c[nH]c(C(=O)N2CCN(c3ccccc3F)CC2)c1,i,i,7,0,nt,nt,
CCN(CC)c1ccc(/C=N/NC(=S)NCc2ccco2)cc1,i,i,27*,14,2,31*,
CC1(C)CC(=O)C2=C(C1)c1c(ccc3ccccc13)NC2c1ccc(Br)o1 (stereo unspecified),i,i,29*,16,31*,4,
NC(=O)c1ccc(NC(=O)COc2cccc3ccccc23)cc1,i,i,4,8,nt,nt,
CN(CC(=O)Nc1ccccc1Cl)C(=O)Cn1cc(C(F)(F)F)cc(Cl)c1=O,i,i,0,1,nt,nt,
CC(Oc1ccccc1F)C(=O)NNC(=O)CCNC(=O)c1ccccc1Cl (stereo unspecified),i,i,-6,6,nt,nt,
O=C(O)COc1ccc(C(NC(=O)c2c(F)cccc2F)NC(=O)c2c(F)cccc2F)cc1,i,i,-10,-2,nt,nt,
CN1CCN(c2ncc(CN3C(=O)c4ccccc4C3=O)s2)CC1,-5.3*,i,-1,0,nt,nt,CHT block conf=57%*;HEK293 MPD ctr=i
N#Cc1c(-c2ccccc2)cc2nc3ccccc3n2c1N,i,i,31*,14,-11,-14,
CCn1c(SCc2nc(-c3ccccc3)no2)nnc1-c1cccs1,-5.5*,i,8,4,nt,nt,CHT block conf=47%*;HEK293 MPD ctr=i
CCN1CCCC1CNC(=O)c1ccc2c(c1)N(Cc1ccccc1F)C(=O)c1ccccc1S2(=O)=O (stereo unspecified),-5.3*,i,3,10,nt,nt,CHT block conf=54%*;HEK293 MPD ctr=i
COC(=O)/C(C#N)=C/c1ccc(-c2ccc(S(N)(=O)=O)cc2)o1,i,i,-3,-2,nt,nt,
CCc1ccc(S(=O)(=O)Nc2ccc(O)c3c(=O)cc(-c4ccccc4Cl)oc23)cc1,i,i,-3,2,nt,nt,
CCN1CCN(S(=O)(=O)c2ccc(OC)c(NC(=O)c3ccccc3F)c2)CC1,i,i,4,-1,nt,nt,
Oc1ccc(N=Cc2ccc(-c3cccs3)s2)cc1,i,i,35*,24,-22,-12,
COc1ccc(C(=O)NNC(=O)c2ccccc2[N+](=O)[O-])cc1[N+](=O)[O-],i,i,3,10,nt,nt,
COC(=O)c1cccc(Nc2ncnc3ccc(C)cc23)c1,i,i,-3,-5,nt,nt,
SMILES,CHT inh,CHT allo act,procasp3 activ,procasp7 counter,procasp7 triplic,proCasp3 confirm,others
OC[C@@H]1[C@@H](c2ccc(Cl)cc2)C(c2ccccc2)=NN1c1ccccc1,nt,nt,22*,20,-21,-12,
CCN(CC)c1ccc([C@H]2[C@@H]3CCCC[C@]3(O)CCN2CC(=O)NCc2ccco2)cc1,i,i,8,0,nt,nt,
COc1cc(C(=O)OCCN2CCOCC2)cc(OC)c1OC,i,i,11,7,nt,nt,
COC(=O)C1=CN(CC2CCCO2)C=C(C(=O)OC)C1c1ccccc1C(F)(F)F (stereo unspecified),i,i,23*,15,-20,-11,
COCCn1c(N)c(C(=O)NCc2cccs2)c2nc3ccccc3nc21,i,i,64*,-1,-21,-16,
Cc1cccc(N2CCN(C(=O)c3c(C)nn(Cc4ccccc4Cl)c3C)CC2)c1C,i,i,55*,7,0,3,
COC(=O)c1ccccc1NC(=O)CSc1nc2cccnc2n1C,-5.9*,i,5,-1,nt,nt,CHT block conf=i;HEK293 MPD ctr=i
O=C(Nc1ccc(OCc2ccccc2)cc1)Nc1ccccc1C(=O)NCCCN1CCOCC1,-5*,i,5,-1,nt,nt,CHT block conf=44%*;HEK293 MPD ctr=i
CCCc1cc(=O)[nH]c(SCC(=O)c2cc(C)n(CCOC)c2C)n1,i,i,-1,7,nt,nt,
CS(=O)(=O)Nc1ccc(C(=O)Nc2ccc(S(=O)(=O)Nc3nccs3)cc2)cc1,i,i,-3,-4,nt,nt,
CCOc1ccc(-n2c(-c3ccc(Cl)cc3)c[n+]3c2SCC3)cc1,i,i,-3,-6,nt,nt,
O=C(NC(Cc1cccc(F)c1)C(=O)O)C1CCCCC1 (stereo unspecified),nt,nt,-6,4,nt,nt,
CN1c2ccccc2C(O)=C(C(=S)Nc2ccccc2)S1(=O)=O,i,i,-6,-20,nt,nt,
Cc1cc(OC(=O)c2ccc(Cl)cc2Cl)c([N+](=O)[O-])c(=O)[nH]1,i,i,89*,1,-8,0,
O=C(CN(C(=O)CCC(=O)Nc1ccccn1)c1cccc(F)c1)NCc1ccco1,i,i,-7,16,nt,nt,
CC(OC(=O)/C=C/c1ccccc1)C(=O)Nc1cccc(C#N)c1 (stereo unspecified),i,i,1,-6,nt,nt,
COc1cc2sc3ccc(C#CC4(O)CCCCC4)cc3c(=O)c2cc1OC,i,i,70*,25,-22,-13,
COc1ccc(N2C(=O)CC(N3CCN(S(=O)(=O)c4cc(C)ccc4C)CC3)C2=O)cc1 (stereo unspecified),i,i,1,6,nt,nt,
Cc1ccc(C)c(C(=O)COc2ncnc3ccccc23)c1,-5.2*,i,48*,0,1,6,CHT block conf=42%*;HEK293 MPD ctr=i
